From ChEMBL document CHEMBL5696442, “Discovery of type II inhibitors of TGFβ-activated kinase 1 (TAK1) and mitogen-activated protein kinase kinase kinase kinase 2 (MAP4K2)” (J Med Chem, 2015)
Calls of active or inactive are those of the source. No cut-off for these calls is given here.

Experiments:
[1] = molecular target: eIF-2-alpha kinase GCN2 (Homo sapiens) (UniProt Q9P2K8); assay: Inhibition of GCN2 domain2 Lys2 labeling site in human Huh-7 cell lysate at 1 uM by KiNativ Profiling analysis relative to control; format: subcellular
eIF-2-alpha kinase GCN2 (Homo sapiens), sequence (Q9P2K8 whole entry, the tested form may be a part): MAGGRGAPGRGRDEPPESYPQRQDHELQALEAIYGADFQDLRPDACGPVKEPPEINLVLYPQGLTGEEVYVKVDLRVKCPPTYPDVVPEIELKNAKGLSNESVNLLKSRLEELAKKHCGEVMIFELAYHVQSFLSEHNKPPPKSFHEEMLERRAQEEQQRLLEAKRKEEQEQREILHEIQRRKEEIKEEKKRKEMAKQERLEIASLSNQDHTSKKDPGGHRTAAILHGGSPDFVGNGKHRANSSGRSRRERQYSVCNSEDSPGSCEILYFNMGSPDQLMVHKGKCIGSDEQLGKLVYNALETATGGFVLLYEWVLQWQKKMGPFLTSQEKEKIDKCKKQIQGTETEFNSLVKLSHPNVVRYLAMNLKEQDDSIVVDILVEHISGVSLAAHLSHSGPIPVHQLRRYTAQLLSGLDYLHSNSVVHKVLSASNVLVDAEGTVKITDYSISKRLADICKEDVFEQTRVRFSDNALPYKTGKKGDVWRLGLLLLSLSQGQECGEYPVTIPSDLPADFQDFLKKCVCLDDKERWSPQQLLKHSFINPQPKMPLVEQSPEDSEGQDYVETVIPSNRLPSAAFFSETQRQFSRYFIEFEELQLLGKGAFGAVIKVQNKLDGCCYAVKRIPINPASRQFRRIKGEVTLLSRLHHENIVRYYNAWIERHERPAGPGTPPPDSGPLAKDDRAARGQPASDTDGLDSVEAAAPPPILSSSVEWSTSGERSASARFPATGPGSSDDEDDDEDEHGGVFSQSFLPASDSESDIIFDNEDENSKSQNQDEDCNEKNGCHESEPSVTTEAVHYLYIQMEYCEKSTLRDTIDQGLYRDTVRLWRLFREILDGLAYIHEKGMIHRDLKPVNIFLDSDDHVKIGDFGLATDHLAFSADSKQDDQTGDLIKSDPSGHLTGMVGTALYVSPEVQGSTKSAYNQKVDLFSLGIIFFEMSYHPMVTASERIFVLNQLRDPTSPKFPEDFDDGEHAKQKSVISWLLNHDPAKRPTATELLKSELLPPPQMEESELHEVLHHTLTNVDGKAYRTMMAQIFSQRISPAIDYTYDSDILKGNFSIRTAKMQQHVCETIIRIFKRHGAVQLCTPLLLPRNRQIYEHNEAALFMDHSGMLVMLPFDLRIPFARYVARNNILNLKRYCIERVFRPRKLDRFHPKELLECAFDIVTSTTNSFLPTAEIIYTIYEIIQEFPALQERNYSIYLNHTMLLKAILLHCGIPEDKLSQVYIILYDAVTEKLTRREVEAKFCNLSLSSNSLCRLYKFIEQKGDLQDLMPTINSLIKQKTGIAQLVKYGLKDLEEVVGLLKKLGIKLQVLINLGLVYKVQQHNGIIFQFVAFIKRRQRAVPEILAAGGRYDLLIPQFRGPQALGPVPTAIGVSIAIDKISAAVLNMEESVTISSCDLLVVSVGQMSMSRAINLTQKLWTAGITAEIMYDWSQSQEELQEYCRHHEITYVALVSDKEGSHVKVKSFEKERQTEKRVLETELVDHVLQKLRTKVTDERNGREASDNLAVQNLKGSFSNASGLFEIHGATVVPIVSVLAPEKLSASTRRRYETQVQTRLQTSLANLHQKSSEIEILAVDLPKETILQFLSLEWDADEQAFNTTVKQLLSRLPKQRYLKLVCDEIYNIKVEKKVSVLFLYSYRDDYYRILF

[2] = molecular target: Cyclin-dependent kinase 11B (Homo sapiens) (UniProt P21127); assay: Inhibition of PITSLRE Lys2 labeling site in human Huh-7 cells at 1 uM by KiNativ Profiling analysis relative to control; format: cell-based
[3] = molecular target: Ribosomal protein S6 kinase alpha-3 (Homo sapiens) (UniProt P51812); assay: Inhibition of RSK2 domain1 Lys2 labeling site harbouring DLKPENILLDEEGHIKLTDFGLSK in human A-375 cells at 5 uM by KiNativ Profiling analysis relative to control; format: cell-based
Ribosomal protein S6 kinase alpha-3 (Homo sapiens), sequence (P51812 whole entry, the tested form may be a part): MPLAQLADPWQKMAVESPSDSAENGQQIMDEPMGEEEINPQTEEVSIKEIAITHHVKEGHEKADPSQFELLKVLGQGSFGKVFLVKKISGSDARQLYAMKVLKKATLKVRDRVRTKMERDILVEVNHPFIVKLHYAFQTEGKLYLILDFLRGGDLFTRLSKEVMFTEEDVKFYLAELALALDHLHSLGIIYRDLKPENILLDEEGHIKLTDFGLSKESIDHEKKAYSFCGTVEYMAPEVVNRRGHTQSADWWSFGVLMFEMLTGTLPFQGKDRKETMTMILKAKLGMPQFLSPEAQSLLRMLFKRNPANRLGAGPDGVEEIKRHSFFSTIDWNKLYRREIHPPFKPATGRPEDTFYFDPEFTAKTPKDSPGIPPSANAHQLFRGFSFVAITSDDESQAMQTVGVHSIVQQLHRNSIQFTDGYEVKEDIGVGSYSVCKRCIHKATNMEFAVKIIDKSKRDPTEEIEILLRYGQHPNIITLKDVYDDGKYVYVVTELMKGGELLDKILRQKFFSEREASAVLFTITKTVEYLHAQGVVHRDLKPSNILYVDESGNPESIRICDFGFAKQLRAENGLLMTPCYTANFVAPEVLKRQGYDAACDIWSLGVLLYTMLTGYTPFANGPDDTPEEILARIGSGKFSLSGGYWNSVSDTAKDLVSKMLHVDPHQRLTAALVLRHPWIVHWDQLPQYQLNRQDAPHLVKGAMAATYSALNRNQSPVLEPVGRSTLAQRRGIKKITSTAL
How it was run: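 Live A375 melanoma cells treated with compound at 5 or 0.5 μM, then lysed. Lysate kinases were labeled with a lysine-reactive ATP or ADP-biotin probe. Inhibition was read as protection of labeling sites from the probe.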

[4] = molecular target: T1, Mitogen-activated protein kinase kinase kinase 7 (Homo sapiens) (UniProt O43318); assay: Inhibition of TAK1 (unknown origin) at 1 uM by Ambit Kinomescan binding assay relative to control; values are per cent of control
T1 sequence (whole entry): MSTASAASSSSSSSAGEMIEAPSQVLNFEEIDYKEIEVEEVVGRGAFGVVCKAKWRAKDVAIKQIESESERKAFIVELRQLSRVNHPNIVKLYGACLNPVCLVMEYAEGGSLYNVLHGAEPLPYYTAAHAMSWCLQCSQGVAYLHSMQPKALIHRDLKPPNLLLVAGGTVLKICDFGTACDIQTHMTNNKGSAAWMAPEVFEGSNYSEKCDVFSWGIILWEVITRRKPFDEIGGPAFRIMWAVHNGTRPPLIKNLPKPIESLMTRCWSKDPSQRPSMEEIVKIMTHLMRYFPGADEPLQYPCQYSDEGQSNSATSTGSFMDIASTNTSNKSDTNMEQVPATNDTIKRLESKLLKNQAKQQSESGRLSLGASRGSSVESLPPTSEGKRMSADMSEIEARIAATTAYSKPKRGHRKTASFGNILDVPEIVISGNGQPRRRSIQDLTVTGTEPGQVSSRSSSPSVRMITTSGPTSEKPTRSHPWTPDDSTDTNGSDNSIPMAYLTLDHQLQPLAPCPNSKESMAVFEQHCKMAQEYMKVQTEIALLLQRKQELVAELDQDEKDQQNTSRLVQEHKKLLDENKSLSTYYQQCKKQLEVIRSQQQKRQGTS

[5] = molecular target: Myosin-IIIb (Homo sapiens) (UniProt Q8WXR4); assay: Inhibition of MYO3B (unknown origin) at 1 uM by Ambit Kinomescan binding assay relative to control
Myosin-IIIb (Homo sapiens), sequence (Q8WXR4 whole entry): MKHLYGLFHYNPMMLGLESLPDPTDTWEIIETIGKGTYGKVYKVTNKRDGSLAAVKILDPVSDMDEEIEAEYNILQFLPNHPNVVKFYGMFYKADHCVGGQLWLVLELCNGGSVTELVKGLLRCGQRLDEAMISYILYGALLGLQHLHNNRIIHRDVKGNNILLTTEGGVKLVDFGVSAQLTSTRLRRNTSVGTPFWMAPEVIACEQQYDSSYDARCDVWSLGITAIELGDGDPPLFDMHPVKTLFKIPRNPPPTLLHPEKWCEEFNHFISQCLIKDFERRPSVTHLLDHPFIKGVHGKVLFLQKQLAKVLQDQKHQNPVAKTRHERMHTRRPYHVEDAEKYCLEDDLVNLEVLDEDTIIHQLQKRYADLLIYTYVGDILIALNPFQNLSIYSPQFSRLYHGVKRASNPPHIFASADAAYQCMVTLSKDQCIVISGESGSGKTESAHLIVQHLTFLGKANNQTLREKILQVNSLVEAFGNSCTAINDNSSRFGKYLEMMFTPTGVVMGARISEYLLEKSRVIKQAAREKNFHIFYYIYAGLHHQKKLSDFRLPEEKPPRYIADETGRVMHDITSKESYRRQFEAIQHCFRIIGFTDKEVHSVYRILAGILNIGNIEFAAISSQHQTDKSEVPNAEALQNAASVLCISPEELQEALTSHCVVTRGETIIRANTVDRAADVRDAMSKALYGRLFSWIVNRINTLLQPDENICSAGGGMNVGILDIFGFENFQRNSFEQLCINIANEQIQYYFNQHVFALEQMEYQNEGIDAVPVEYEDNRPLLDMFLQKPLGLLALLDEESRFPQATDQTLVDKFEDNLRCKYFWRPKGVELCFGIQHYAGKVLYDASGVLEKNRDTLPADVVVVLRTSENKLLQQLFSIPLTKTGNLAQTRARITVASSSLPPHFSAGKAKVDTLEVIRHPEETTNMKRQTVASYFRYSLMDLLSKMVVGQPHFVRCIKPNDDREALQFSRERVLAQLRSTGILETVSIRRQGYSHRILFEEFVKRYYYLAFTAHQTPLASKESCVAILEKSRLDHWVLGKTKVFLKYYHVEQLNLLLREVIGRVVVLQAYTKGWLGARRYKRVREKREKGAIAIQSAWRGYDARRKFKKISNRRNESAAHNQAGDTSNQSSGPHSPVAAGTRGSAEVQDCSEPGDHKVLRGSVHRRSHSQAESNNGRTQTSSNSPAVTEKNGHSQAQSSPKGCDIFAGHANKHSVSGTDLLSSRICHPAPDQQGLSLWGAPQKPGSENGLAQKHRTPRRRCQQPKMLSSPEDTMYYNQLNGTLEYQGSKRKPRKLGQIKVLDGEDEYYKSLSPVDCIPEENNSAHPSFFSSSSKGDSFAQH
How it was run: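 In vitro ATP-site competition binding assay against a panel of over 420 kinases (KinomeScan), with compound tested at 10 or 1 μM.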

[6] = tested on: Receptor-type tyrosine-protein kinase FLT3 (Homo sapiens), P36888 [K663Q]; assay: Inhibition of FLT3 K663Q mutant (unknown origin) at 1 uM by Ambit Kinomescan binding assay relative to control; values are per cent of control
[7] = molecular target: Serine/threonine-protein kinase Nek4 (Homo sapiens) (UniProt P51957); assay: Inhibition of NEK4 K2 labeling site in human Huh-7 cells at 10 uM by KiNativ Profiling analysis relative to control; format: cell-based
[8] = molecular target: Calcium/calmodulin-dependent protein kinase type 1 (Homo sapiens) (UniProt Q14012); assay: Inhibition of CaMK1a K1 labeling site in human Huh-7 cells at 10 uM by KiNativ Profiling analysis relative to control; format: cell-based
Calcium/calmodulin-dependent protein kinase type 1 (Homo sapiens), sequence (Q14012 whole entry, looked up): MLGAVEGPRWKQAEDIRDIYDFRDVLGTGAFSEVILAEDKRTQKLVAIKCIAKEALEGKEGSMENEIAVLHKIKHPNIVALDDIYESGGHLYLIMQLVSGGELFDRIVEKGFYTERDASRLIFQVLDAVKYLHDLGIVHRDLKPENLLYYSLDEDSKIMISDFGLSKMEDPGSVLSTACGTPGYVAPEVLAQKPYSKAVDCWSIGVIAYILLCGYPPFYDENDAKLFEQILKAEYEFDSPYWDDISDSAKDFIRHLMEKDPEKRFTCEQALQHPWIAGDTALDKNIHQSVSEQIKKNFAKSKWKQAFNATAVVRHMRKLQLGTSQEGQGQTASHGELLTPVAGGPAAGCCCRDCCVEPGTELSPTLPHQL

[9] = molecular target: T2, Serine/threonine-protein kinase TAO2 (Homo sapiens) (UniProt Q9UL54); assay: Inhibition of TAO2 K2 labeling site in human Huh-7 cells at 10 uM by KiNativ Profiling analysis relative to control; format: cell-based
T2 sequence (whole entry): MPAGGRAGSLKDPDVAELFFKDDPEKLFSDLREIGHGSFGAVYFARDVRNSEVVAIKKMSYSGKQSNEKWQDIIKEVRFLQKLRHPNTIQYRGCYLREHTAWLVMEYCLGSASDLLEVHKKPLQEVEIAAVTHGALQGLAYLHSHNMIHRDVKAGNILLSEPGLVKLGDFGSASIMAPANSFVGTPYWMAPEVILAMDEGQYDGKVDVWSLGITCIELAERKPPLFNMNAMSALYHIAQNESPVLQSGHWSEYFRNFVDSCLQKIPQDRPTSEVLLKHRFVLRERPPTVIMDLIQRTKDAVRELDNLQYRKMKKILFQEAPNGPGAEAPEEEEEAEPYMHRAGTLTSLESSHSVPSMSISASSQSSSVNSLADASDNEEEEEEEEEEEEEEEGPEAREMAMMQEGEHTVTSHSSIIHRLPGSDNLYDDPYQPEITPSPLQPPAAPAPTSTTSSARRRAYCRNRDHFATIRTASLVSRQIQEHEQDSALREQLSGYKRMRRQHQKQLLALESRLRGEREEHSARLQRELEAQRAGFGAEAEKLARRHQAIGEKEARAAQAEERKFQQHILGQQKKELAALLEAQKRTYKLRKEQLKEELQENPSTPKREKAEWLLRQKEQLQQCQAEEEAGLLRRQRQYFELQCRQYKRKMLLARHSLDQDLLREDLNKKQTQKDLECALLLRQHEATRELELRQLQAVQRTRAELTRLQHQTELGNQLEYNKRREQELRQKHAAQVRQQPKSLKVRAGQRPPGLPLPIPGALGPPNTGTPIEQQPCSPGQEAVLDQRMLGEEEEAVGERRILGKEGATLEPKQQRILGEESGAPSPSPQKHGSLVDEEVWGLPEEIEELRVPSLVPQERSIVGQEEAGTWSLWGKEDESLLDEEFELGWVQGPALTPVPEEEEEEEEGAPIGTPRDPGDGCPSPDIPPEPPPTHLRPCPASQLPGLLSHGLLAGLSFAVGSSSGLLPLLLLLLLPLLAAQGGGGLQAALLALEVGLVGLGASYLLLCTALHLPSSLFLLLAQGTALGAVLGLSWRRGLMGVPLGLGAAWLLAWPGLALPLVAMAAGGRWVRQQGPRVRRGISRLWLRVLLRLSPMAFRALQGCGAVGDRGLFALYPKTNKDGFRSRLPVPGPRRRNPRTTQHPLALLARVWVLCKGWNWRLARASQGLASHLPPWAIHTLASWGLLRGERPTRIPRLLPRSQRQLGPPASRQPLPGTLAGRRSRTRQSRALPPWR

[10] = molecular target: Rho-associated protein kinase (Homo sapiens) (UniProt O75116+Q13464); assay: Inhibition of ROCK1/2 K2 labeling site in human Huh-7 cells at 10 uM by KiNativ Profiling analysis relative to control; format: cell-based
[11] = molecular target: Serine/threonine-protein kinase Chk2 (Homo sapiens) (UniProt O96017); assay: Inhibition of CHEK2 (unknown origin) at 10 uM by Ambit Kinomescan binding assay
Serine/threonine-protein kinase Chk2 (Homo sapiens), sequence (O96017 whole entry): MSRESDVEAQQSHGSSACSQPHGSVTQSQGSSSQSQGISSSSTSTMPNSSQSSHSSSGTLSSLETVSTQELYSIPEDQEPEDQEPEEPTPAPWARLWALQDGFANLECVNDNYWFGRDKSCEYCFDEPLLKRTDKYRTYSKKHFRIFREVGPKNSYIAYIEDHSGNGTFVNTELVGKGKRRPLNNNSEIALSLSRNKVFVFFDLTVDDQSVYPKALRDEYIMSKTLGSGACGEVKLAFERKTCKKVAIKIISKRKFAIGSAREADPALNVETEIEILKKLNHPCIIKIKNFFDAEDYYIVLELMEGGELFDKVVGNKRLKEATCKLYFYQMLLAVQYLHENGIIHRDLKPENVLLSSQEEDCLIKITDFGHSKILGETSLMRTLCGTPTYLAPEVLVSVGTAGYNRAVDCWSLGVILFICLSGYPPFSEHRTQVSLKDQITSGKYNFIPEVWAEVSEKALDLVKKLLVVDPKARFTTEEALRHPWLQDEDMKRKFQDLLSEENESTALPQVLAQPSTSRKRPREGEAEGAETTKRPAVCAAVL

`CNc1cc(Oc2cc(C(=O)Nc3cc(N4CCN(C)CC4)cc(C(F)(F)F)c3)ccc2C)ncn1` gave an inhibition [1] of 2.5% and an inhibition [2] of 15.6%.

Molecule `CCN1CCN(Cc2ccc(NC(=O)c3ccc(C)c(/C=C/c4cnc5[nH]ccc5c4OC)c3)cc2C(F)(F)F)CC1` has an inhibition [3] of -4.9%, a percent of control [4] of 1.2% and an inhibition [5] of 84%. The residual activity [6] was 0.15%.

`CCN1CCN(Cc2ccc(NC(=O)c3ccc(C)c(Oc4ccnc5[nH]ccc45)c3)cc2C(F)(F)F)CC1` gave an inhibition [7] of 11.4%, an inhibition [8] of 48.2% and an inhibition [9] of 28.6%. The inhibition [10] was 4.1% and the inhibition [11] was “inactive”.
